Test results from ChEMBL document CHEMBL5230171, “Expanding the structure-activity relationships of alkynyl diphenylurea scaffold as promising antibacterial agents” (RSC Med Chem, 2023).
In brackets after ≈: the same amount, converted by molar mass. Activity calls are given as the source filed them.

Legend:
Staphylococcus aureus [1] = assay: Antibacterial activity against vancomycin resistant Staphylococcus aureus 9 assessed as inhibition of bacterial growth incubated for 18 to 20 hrs by CLSI protocol based broth microdilution method; type: functional; conditions: time 18-20 hrs
Procedure, shortened: (§1)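 Broth microdilution against staphylococcal clinical isolates. Each strain was prepared as a 0.5 McFarland suspension and diluted in cation-adjusted Mueller Hinton broth to ~5 × 10^5 CFU mL−1. Serial dilutions of test agents in DMSO stock were incubated with the bacteria, and the MIC was recorded.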

Staphylococcus aureus [2] = assay: (§2) Antibacterial activity against methicillin resistant Staphylococcus aureus NRS384 USA300 infected in Balb/c mouse model of skin infection assessed as reduction in bacterial burden in spleen administered topically twice daily for three consecutive days from day 4 to 6 and measured 24 hrs post last dose; type: functional; conditions: route top; time 4 day
Procedure, shortened: (§3)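 Mice were anesthetized with 2,2,2-tribromoethanol and injected subcutaneously with 100 μL containing 2 × 10^9 CFU MRSA USA300 in 0.5% HPMC in saline. Topical treatment used a petroleum jelly vehicle, with a fusidic acid positive control. Lesions were photographed 24 h after the last dose. A ~1.5 cm2 skin patch (homogenized in 1 mL saline) and the spleen (in 0.5 mL) were serially diluted and plated on MSA at 37 °C overnight for CFU.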

Listeria monocytogenes = assay: Antibacterial activity against Listeria monocytogenes 19111 assessed as inhibition of bacterial growth incubated for 18 to 20 hrs by CLSI protocol based broth microdilution method; type: functional; conditions: time 18-20 hrs
Procedure, shortened: (§4)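 Enterococci and L. monocytogenes were diluted from a 0.5 McFarland suspension in TSB. They were incubated with serial dilutions of test agent in broth microdilution, and the MIC was recorded.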

Staphylococcus aureus [3] = assay: Post antibiotic effect against methicillin resistant Staphylococcus aureus NRS384 USA300 assessed as time required for 1 log10 increase in CFU at 5 times of MIC incubated for 2 hrs followed by replacement with drug free medium and measured after 18-24 hrs; type: functional
Procedure, shortened: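 MRSA USA300 at ~10^6 CFU mL−1 was exposed for 2 h to 5× MIC of test agent, with vancomycin or DMSO as controls. Drug was removed by 1:1000 dilution in fresh TSB. Cultures were incubated at 37 °C with 180 rpm shaking and sampled hourly for 8 h, with viable counts on MSA read after 18–24 h. PAE = T − C, where T and C are the times for a 1 log10 rise in the test and control cultures.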

Streptococcus mutans = assay: Antibacterial activity against Streptococcus mutans 25175 assessed as inhibition of bacterial growth incubated for 18 to 20 hrs by CLSI protocol based broth microdilution method; type: functional; conditions: time 18-20 hrs
Procedure, shortened: (§5)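 Streptococci were diluted from a 0.5 McFarland suspension in cation-adjusted Mueller Hinton broth with 5% lysed horse blood. They were incubated with serial dilutions of test agent in broth microdilution, and the MIC was recorded.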

Staphylococcus aureus [4] = assay: Induction of drug resistance in methicillin resistant Staphylococcus aureus NRS384 USA300 assessed as change in MIC measured after 4 passages by broth microdilution method; type: functional, organism-based
Procedure, shortened: (§6)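 Multi-step resistance in MRSA USA300 over 14 consecutive passages, with rifampicin as the control antibiotic. The MIC was determined by broth microdilution at each passage. Resistance was defined as a greater than four-fold rise over the initial MIC.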

Staphylococcus aureus [5] = assay: Antibacterial activity against methicillin resistant Staphylococcus aureus 123 assessed as inhibition of bacterial growth incubated for 18 to 20 hrs by CLSI protocol based broth microdilution method; type: functional; conditions: time 18-20 hrs; procedure, shortened: as §1
Enterococcus faecium = assay: Antibacterial activity against Enterococcus faecium 700221 assessed as inhibition of bacterial growth incubated for 18 to 20 hrs by CLSI protocol based broth microdilution method; type: functional; conditions: time 18-20 hrs; procedure, shortened: as §4
Streptococcus pneumoniae = assay: Antibacterial activity against Streptococcus pneumoniae 51916 assessed as inhibition of bacterial growth incubated for 18 to 20 hrs by CLSI protocol based broth microdilution method; type: functional; conditions: time 18-20 hrs; procedure, shortened: as §5
Vero = assay: Cytotoxicity against African green monkey Vero cells assessed as reduction in cell viability at 64 ug/ml incubated for 24 hrs by MTS assay; type: toxicity, cell-based; conditions: chlorocebus sabaeus, dose 64 µg/ml
Procedure, shortened: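 Vero or HaCaT cells were exposed to 32, 64 and 128 μg mL−1 compound in triplicate for 24 h at 37 °C, 5% CO2, with a DMSO control. MTS was then added for 4 h and OD490 read. Analysis used two-way ANOVA with Dunnett's post hoc test (p < 0.05).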

Staphylococcus aureus [6] = assay: Induction of drug resistance in methicillin resistant Staphylococcus aureus NRS384 USA300 assessed as fold change in MIC measured from passage 5 to 14 by broth microdilution method; type: functional; procedure, shortened: as §6
Staphylococcus aureus [7] = assay: as §2, with “skin lesions” for “spleen”; type: functional; conditions: route top; time 4 day; procedure, shortened: as §3
Staphylococcus aureus [8] = assay: Antibacterial activity against methicillin resistant Staphylococcus aureus 119 assessed as inhibition of bacterial growth incubated for 18 to 20 hrs by CLSI protocol based broth microdilution method; type: functional; conditions: time 18-20 hrs; procedure, shortened: as §1

Work on `C/C(=N\NC(=N)N)c1ccc(NC(=O)Nc2ccc(C#Cc3ccccc3)cc2)cc1` yielded an MIC (Staphylococcus aureus [1]) of 0.5 µg/mL (≈ 1.22 µM), an Activity (Staphylococcus aureus [2]) greater than 1 log10CFU/ml and an MIC (Listeria monocytogenes) of 0.5 µg/mL (≈ 1.22 µM). The Time (Staphylococcus aureus [3]) was 5 h, the MIC (Streptococcus mutans) was 0.5 µg/mL (≈ 1.22 µM) and the Activity (Staphylococcus aureus [4]) was “inactive”. For the same molecule, the MIC (Staphylococcus aureus [5]) was 0.5 µg/mL (≈ 1.22 µM), the MIC (Enterococcus faecium) was 0.5 µg/mL (≈ 1.22 µM) and the MIC (Streptococcus pneumoniae) was 0.5 µg/mL (≈ 1.22 µM). For the same molecule, the Activity (Vero) was “Non-Toxic”, the “fold change (FC)” value (Staphylococcus aureus [6]) was 1 and the Activity (Staphylococcus aureus [7]) was 0.5 log10CFU/ml. It also gave an MIC (Staphylococcus aureus [8]) of 0.5 µg/mL (≈ 1.22 µM).
